Here are results for 28 compounds from ChEMBL document CHEMBL2157961, “Optimisation of pharmacokinetic properties in a neutral series of 11β-HSD1 inhibitors” (Bioorg Med Chem Lett, 2012).

The nature of data set [1]: Lipophilicity, log D of the compound at pH 7.4. Format: physicochemical. Particulars: buffer.
Data set [2] in a line: Oral bioavailability in rat. It is filed as ADME, organism-based. The following applies: in vivo.
Data set [3] has as its system Canis familiaris. Briefly: Volume of distribution at steady state in dog at 1 mg/kg, po and iv. Format: ADME, organism-based, Canis lupus familiaris. The arrangement: dose 1 mg/kg, route oral. Particulars: in vivo.
The nature of data set [4]: Cmax in dog at 1 mg/kg, po and iv. It is filed as ADME, organism-based, Canis lupus familiaris. The arrangement: dose 1 mg/kg, route oral. Particulars: in vivo.
A short description of data set [5]: Oral bioavailability in dog at 1 mg/kg. Format: ADME, organism-based, Canis lupus familiaris. Particulars: in vivo.
Data set [6] can be described thus: Aqueous solubility in phosphate buffer at pH 7.4 after 24 hrs. It is filed as physicochemical. The method in brief:
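Solubility measured on crystalline material in aqueous phosphate buffer, pH 7.4, after 24 h at 25 °C.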

Data set [7] in a line: Apparent permeability across apical to basolateral side in MDCK cells at 10 uM. It is filed as ADME, cell-based, Canis lupus familiaris. Particulars: dog. Summed up:
(§1)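 Test compound at […] incubated on cultured MDCK cell monolayers. Apparent permeability measured in both directions, apical to basolateral and basolateral to apical.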

Data set [8] can be described thus: Apparent permeability across basolateral to apical side in MDCK cells at 10 uM. It is filed as ADME, cell-based, Canis lupus familiaris. The following applies: dog. The method in brief: as §1

In brackets after ≈: the same amount, converted by molar mass.

Consider `Cc1ncc(C(=O)N[C@H]2C3CC4CC2C[C@](O)(C4)C3)c(-c2ccccc2)n1`, for which the logD (commonly lipophilicity at a set pH, counting ionised and neutral species) in data set [1] is 1.1.

Compound `Cc1ncc(C(=O)N[C@H]2C3CC4CC2C[C@](O)(C4)C3)c(C2CCCC2)n1` came in with a logD in data set [1] of 2. Further, the bioavailability in data set [2] stood at 77%; in data set [5], 58%. For the same compound, the Vdss in data set [3] came to 0.9 L/kg. The highest level in data set [4] (Cmax) was 170 nM.

The compound `CCCSc1nc(C)ccc1C(=O)N[C@H]1C2CC3CC1C[C@](O)(C3)C2` came in with a pH-dependent lipophilicity (logD) in data set [1] of 2.8. Also, the bioavailability came to 63% in data set [2] and 5% in data set [5]. For the same compound, the Vdss in data set [3] is 0.4 L/kg. Further, the Cmax (in general, the peak of the concentration-time curve) in data set [4] amounted to 150 nM.

`CCCSc1nc(N2CCOCC2)ncc1C(=O)N[C@H]1C2CC3CC1C[C@](O)(C3)C2` returned a logD in data set [1] of 2.8. Besides, the figures for the bioavailability in data set [2] and in data set [5] were 83% and 10%, respectively. This compound also yielded a Vdss in data set [3] of 0.7 L/kg. Besides, the peak concentration (Cmax) in data set [4] came out at 40 nM.

In the case of `CCCSc1ncncc1C(=O)N[C@H]1C2CC3CC1C[C@](O)(C3)C2`, the logD in data set [1] came out at 2. Further, the bioavailability in data set [2] was 0%.

Regarding `CCCSc1nc(NC)ccc1C(=O)N[C@H]1C2CC3CC1C[C@](O)(C3)C2`, the logD in data set [1] was determined as 3.3. Besides, the bioavailability in data set [2] came to 30%.

`Cc1ncc(C(=O)N[C@H]2C3CC4CC2C[C@](O)(C4)C3)c(CC2CC2)n1` registered a logD in data set [1] of 1.2.

On to `CCCSc1nc(N2CCOCC2)ccc1C(=O)N[C@H]1C2CC3CC1C[C@](O)(C3)C2`, for which the logD in data set [1] was determined as 2.9. Besides, the values for the bioavailability in data set [2] and in data set [5] were 64% and 0%, respectively. The compound also gave a Vdss in data set [3] of 0.5 L/kg.

`CCCOc1nc(N2CCOCC2)ccc1C(=O)N[C@H]1C2CC3CC1C[C@](O)(C3)C2` came in with a logD in data set [1] of 3.8. Further, the bioavailability in data set [2] turned out to be 31%.

In data set [1], `O=C(N[C@H]1C2CC3CC1C[C@](O)(C3)C2)c1ccc(N2CCOCC2)nc1C1CC1` yielded a logD of 2. The bioavailability in data set [2] came out at 100%; in data set [5], 25%. The Vdss in data set [3] was 0.6 L/kg. The compound also showed a Cmax in data set [4] of 40 nM.

The compound `Cc1ncc(C(=O)N[C@H]2C3CC4CC2C[C@](O)(C4)C3)c(CC(C)C)n1` registered a logD in data set [1] of 1.4. In data set [2], the bioavailability is 100%.

In the case of `Cc1ncc(C(=O)N[C@H]2C3CC4CC2C[C@](O)(C4)C3)c(C2CC2)n1`, the logD in data set [1] stood at 1.2.

Consider `Cc1nc(N2CCOCC2)ncc1C(=O)N[C@H]1C2CC3CC1C[C@](O)(C3)C2`, for which the log distribution coefficient (logD) in data set [1] stood at 1.2.

In data set [1], `Cc1ncc(C(=O)N[C@H]2C3CC4CC2C[C@](O)(C4)C3)c(C(C)(C)C)n1` gave a logD of 1.9. Besides, the bioavailability in data set [2] was found to be 84%.

In the case of `CCCOc1nc(N2CCOCC2)ncc1C(=O)N[C@H]1C2CC3CC1C[C@](O)(C3)C2`, in data set [1], the logD amounted to 3. Moreover, the bioavailability in data set [2] was determined as 36%.

`CCCSc1nc(N(C)C)ccc1C(=O)N[C@H]1C2CC3CC1C[C@](O)(C3)C2` registered a logD in data set [1] of 3.8. Besides, the bioavailability in data set [2] is 24%.

Consider `CCCCc1nc(C)ncc1C(=O)N[C@H]1C2CC3CC1C[C@](O)(C3)C2`, for which the log distribution coefficient (logD) in data set [1] was 1.6. Further, in data set [2], the bioavailability was determined as 98%.

`Cc1ccc(C(=O)N[C@H]2C3CC4CC2C[C@](O)(C4)C3)c(C2CC2)n1` returned a logD in data set [1] of 1.6. Also, the values for the bioavailability in data set [2] and in data set [5] were 75% and 37%, respectively. Besides, the Vdss in data set [3] is 0.3 L/kg. The same compound showed a Cmax in data set [4] of 260 nM.

For the compound `O=C(N[C@H]1C2CC3CC1C[C@](O)(C3)C2)c1cnc(N2CCOCC2)nc1C1CCCCC1`, the logD in data set [1] was found to be 3.2. Further, in data set [2], the bioavailability worked out at 31%.

In the case of `O=C(N[C@H]1C2CC3CC1C[C@](O)(C3)C2)c1cnc(N2CCOCC2)nc1C1CCCC1`, the logD in data set [1] worked out at 3. In data set [2], the bioavailability was determined as 67%.

In data set [1], `CCCSc1nc(NC)ncc1C(=O)N[C@H]1C2CC3CC1C[C@](O)(C3)C2` returned a logD of 2.9.

Turning to `O=C(N[C@H]1C2CC3CC1C[C@](O)(C3)C2)c1cnc(N2CCOCC2)nc1C1CC1`, the logD in data set [1] is 2.1. Further, the bioavailability in data set [2] and in data set [5] was 100% throughout. The same compound had a Vdss in data set [3] of 0.9 L/kg. The concentration in data set [4] peaked (Cmax) at 360 nM. Moreover, the solubility (in general, the dissolved amount per volume that the medium holds) at 24 h in data set [6] was 240 µM (≈ 95.6 µg/mL). Moreover, the Papp A→B (usually the apparent permeability from the apical to the basolateral side of a cell layer) at 10 µM in data set [7] amounted to 19 ×10⁻⁶ cm/s. For the same compound, the Papp B→A (as a rule, the apparent permeability from the basolateral to the apical side of a cell layer) at 10 µM in data set [8] was determined as 30 ×10⁻⁶ cm/s.

For the compound `CC1(c2nc(N3CCOCC3)ncc2C(=O)N[C@H]2C3CC4CC2C[C@](O)(C4)C3)CC1`, the logD in data set [1] came out at 1.8.

On to `Cc1ncc(C(=O)N[C@H]2C3CC4CC2C[C@](O)(C4)C3)c(CC2CCCC2)n1`, for which, in data set [1], the logD was 2.1. Moreover, in data set [2], the bioavailability came out at 50%.

Compound `CC(C)(C)c1nc(N2CCOCC2)ncc1C(=O)N[C@H]1C2CC3CC1C[C@](O)(C3)C2` registered a logD in data set [1] of 2.6. In addition, the bioavailability in data set [2] is 100%.

In turn, `CCCSc1nc(N(C)C)ncc1C(=O)N[C@H]1C2CC3CC1C[C@](O)(C3)C2` registered a logD in data set [1] of 3.4.

Take `CCCSc1nc(C)ncc1C(=O)N[C@H]1C2CC3CC1C[C@](O)(C3)C2`: in data set [1], the logD was 2.5. Further, the bioavailability in data set [2] came to 74%; in data set [5], 110%. The Vdss in data set [3] is 0.3 L/kg. In data set [4], this compound registered a Cmax of 490 nM.

As for `O=C(N[C@H]1C2CC3CC1C[C@](O)(C3)C2)c1cnc(N2CCOCC2)nc1C1CCC1`, in data set [1], the logD was 2.4. Also, the bioavailability in data set [2] stood at 45%.
